# Laboratory results from ChEMBL document CHEMBL1255494, “In vivo comparison of the pharmacodynamic targets for echinocandin drugs against Candida species” (Antimicrob Agents Chemother, 2010).
# *1 amine or outer side, *2 acyl side, *3 side chain or, on linkers, in order; H or OH if unused. Where a SMILES comes first, the peptide text is derived from it. Bridges are numbered along the chain shown (N, C = ends). [ ]: non-standard residue; d: D form. The star is where a group is joined. pTerphenylCO(4''-OnC5H11) = CCCCCOc1ccc(-c2ccc(-c3ccc(C(=O)*)cc3)cc2)cc1; Orn(4R-OH,5R-OH) = O=C([C@H](C[C@@H](O)[C@@H](O)N[*:3])N[*:1])[*:2]; hTyr(3S-OH,4S-OH) = N[C@H](C(=O)O)[C@H](O)[C@@H](O)c1ccc(O)cc1; Pro(3S-OH,4S-Me) = C[C@H]1CN[C@H](C(=O)O)[C@H]1O; Hyp = O=C(O)[C@@H]1C[C@@H](O)CN1
# How the values were obtained:
# Candida parapsilosis [1] = experiment: Antifungal activity against Candida parapsilosis 20477.078 after 24 hrs; format: functional; conditions: Lodderomyces parapsilosis, 20477.078, 24 h
# In short: (§1)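 MICs by CLSI M27-A3 broth dilution in RPMI 1640, inoculum 0.5 × 10³ to 2.5 × 10³ cells/ml, 35°C. Read visually at 24 h as the lowest concentration giving ≥50% growth reduction versus control. Run on three occasions in duplicate and reported as the mean. C. krusei ATCC 6258 and C. parapsilosis ATCC 22019 served as QC strains.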
# Candida albicans [2] = experiment: Fungistatic activity against Candida albicans infected in neutropenic ICR Swiss mouse after 24 hrs; format: functional
# In short: (§2)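 Female ICR Swiss mice, neutropenic via cyclophosphamide s.c. (150 mg/kg day −4, 100 mg/kg day −1 and day +2), infected by tail-vein injection of clinical isolates 2 h before therapy. Intraperitoneal dosing every 24 h for 4 days, 4–6 dose levels from 0.078 to 160 mg/kg, 3 mice per regimen. Kidney CFU counted at 96 h. Sigmoid dose-effect fit gives static dose and 1 log kill dose relative to burden at start of therapy.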
# Candida albicans [3] = experiment: Antifungal activity against Candida albicans infected in ICR Swiss mouse; format: functional; in short: as §2
# Candida metapsilosis = experiment: Antifungal activity against Candida metapsilosis 20463.02 after 24 hrs; format: functional; conditions: Lodderomyces metapsilosis, 20463.02, 24 h; in short: as §1
# Candida albicans [4] = experiment: Antifungal activity against Candida albicans 580 after 24 hrs; format: functional; conditions: Candida albicans, 580, 24 h
# In short: (§3)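 Broth microdilution per CLSI M27-A3 in RPMI 1640; inoculum 0.5 × 10³ to 2.5 × 10³ cells/ml, 35°C. […] Three separate occasions in duplicate, mean reported; C. krusei ATCC 6258 and C. parapsilosis ATCC 22019 as daily QC.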
# Candida parapsilosis [5] = experiment: Antifungal activity against Candida parapsilosis infected in ICR Swiss mouse assessed log reduction in bacterial count […]; format: functional; in short: as §2
# Candida parapsilosis [6] = experiment: Antifungal activity against Candida parapsilosis 20450.096 after 24 hrs; format: functional; conditions: Lodderomyces parapsilosis, 20450.096, 24 h; in short: as §1
# [7] = Ratio of AUC (0 to 24 hrs) in Candida parapsilosis infected neutropenic ICR Swiss mouse to MIC for Candida parapsilosis at 1 log kill dose after 24 hrs; format: functional
# In short: (§4)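 Neutropenic mice were infected iv and treated 2 h later. Four to six ip dose levels (0.078–160 mg/kg) were given every 24 h for 4 days, 3 mice per regimen. Kidney CFU were counted at 96 h. A sigmoid dose-effect model gave the static and 1-log-kill doses relative to burden at therapy start.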
# Nakaseomyces glabratus [8] = experiment: Antifungal activity against Candida glabrata 513 after 24 hrs; format: functional; conditions: Nakaseomyces glabratus, 513, 24 h; in short: as §3
# [9] = Ratio of AUC (0 to 24 hrs) in Candida glabrata infected neutropenic ICR Swiss mouse to MIC for Candida glabrata at 1 log kill dose after 24 hrs; format: functional; in short: as §4
# [10] = Ratio of fAUC (0 to 24 hrs) in Candida parapsilosis infected neutropenic ICR Swiss mouse to MIC for Candida parapsilosis at 1 log kill dose after 24 hrs; format: functional
# [11] = Ratio of AUC (0 to 24 hrs) in Candida albicans infected neutropenic ICR Swiss mouse to MIC for Candida albicans at static dose after 24 hrs; format: functional; in short: as §4
# Candida parapsilosis [12] = experiment: Antifungal activity against Candida parapsilosis 20557.012 after 24 hrs; format: functional; conditions: Lodderomyces parapsilosis, 20557.012, 24 h; in short: as §1
# [13] = Ratio of fAUC (0 to 24 hrs) in Candida glabrata infected neutropenic ICR Swiss mouse to MIC for Candida glabrata at static dose after 24 hrs; format: functional
# Nakaseomyces glabratus [14] = experiment: Antifungal activity against Candida glabrata infected in neutropenic ICR Swiss mouse assessed log reduction in bacterial count […]; format: functional; in short: as §2
# Nakaseomyces glabratus [15] = experiment: Antifungal activity against Candida glabrata 5376 after 24 hrs; format: functional; conditions: Nakaseomyces glabratus, 5376, 24 h; in short: as §3
# [16] = Ratio of AUC (0 to 24 hrs) in Candida parapsilosis infected neutropenic ICR Swiss mouse to MIC for Candida parapsilosis at static dose after 24 hrs; format: functional; in short: as §4
# Nakaseomyces glabratus [17] = experiment: Antifungal activity against Candida glabrata 33609 after 24 hrs; format: functional; conditions: Nakaseomyces glabratus, 33609, 24 h; in short: as §3
# [18] = Ratio of fAUC (0 to 24 hrs) in Candida albicans infected neutropenic ICR Swiss mouse to MIC for Candida albicans at 1 log kill dose after 24 hrs; format: functional
# [19] = Ratio of fAUC (0 to 24 hrs) in Candida albicans infected neutropenic ICR Swiss mouse to MIC for Candida albicans at static dose after 24 hrs; format: functional
# Nakaseomyces glabratus [20] = experiment: Antifungal activity against Candida glabrata 37661 after 24 hrs; format: functional; conditions: Nakaseomyces glabratus, 37661, 24 h; in short: as §1
# Candida albicans [21] = experiment: Antifungal activity against Candida albicans 98-17 after 24 hrs; format: functional; conditions: 98-17, 24 h; in short: as §1
# Candida parapsilosis [22] = experiment: Antifungal activity against Candida parapsilosis 20489.085 after 24 hrs; format: functional; conditions: Lodderomyces parapsilosis, 20489.085, 24 h; in short: as §3
# Candida albicans [23] = experiment: Antifungal activity against Candida albicans K1 after 24 hrs; format: functional; conditions: K1, 24 h; in short: as §3
# [24] = AUC (0 to 24 hrs) in Candida albicans infected neutropenic ICR Swiss mouse at 20 mg/kg, ip; format: ADME, organism-based; design: time < 24 hr, dose 20 mg/kg, route intraperitoneal; conditions: plasma
# In short: (§5)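 Neutropenic female ICR Swiss mice (cyclophosphamide sc at 150 mg/kg on day −4, 100 mg/kg on day −1 and day +2) infected iv via tail vein with Candida; single ip doses of 5, 20 or 80 mg/kg. Serum drawn from 3 mice per time point at eight time points and assayed by microbiologic assay (C. albicans K1) or […]. Noncompartmental analysis; AUC by trapezoidal rule.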
# Nakaseomyces glabratus [25] = experiment: Antifungal activity against Candida glabrata 5592 after 24 hrs; format: functional; conditions: Nakaseomyces glabratus, 5592, 24 h; in short: as §3
# Candida parapsilosis [26] = experiment: Antifungal activity against Candida parapsilosis 20477.048 after 24 hrs; format: functional; conditions: Lodderomyces parapsilosis, 20477.048, 24 h; in short: as §1
# Candida parapsilosis [27] = experiment: Antifungal activity against Candida parapsilosis 20562.03 after 24 hrs; format: functional; conditions: Lodderomyces parapsilosis, 20562.03, 24 h; in short: as §1
# [28] = Ratio of AUC (0 to 24 hrs) in Candida glabrata infected neutropenic ICR Swiss mouse to MIC for Candida glabrata at static dose after 24 hrs; format: functional; in short: as §4
# Candida parapsilosis [29] = experiment: Antifungal activity against Candida parapsilosis 20423.072 after 24 hrs; format: functional; conditions: Lodderomyces parapsilosis, 20423.072, 24 h; in short: as §1
# Candida parapsilosis [30] = experiment: Fungistatic activity against Candida parapsilosis infected in neutropenic ICR Swiss mouse after 24 hrs; format: functional; in short: as §2
# Nakaseomyces glabratus [31] = experiment: Antifungal activity against Candida glabrata 33616 after 24 hrs; format: functional; conditions: Nakaseomyces glabratus, 33616, 24 h; in short: as §1
# Nakaseomyces glabratus [32] = experiment: Antifungal activity against Candida glabrata 34341 after 24 hrs; format: functional; conditions: Nakaseomyces glabratus, 34341, 24 h; in short: as §1
# [33] = AUC (0 to 24 hrs) in Candida albicans infected neutropenic ICR Swiss mouse at 5 mg/kg, ip; format: ADME, organism-based; design: time < 24 hr, dose 5 mg/kg, route intraperitoneal; conditions: plasma; in short: as §5
# Candida parapsilosis [34] = experiment: Antifungal activity against Candida parapsilosis 20519.069 after 24 hrs; format: functional; conditions: Lodderomyces parapsilosis, 20519.069, 24 h; in short: as §1
# Candida parapsilosis [35] = experiment: Antifungal activity against Candida parapsilosis 20553.009 after 24 hrs; format: functional; conditions: Lodderomyces parapsilosis, 20553.009, 24 h; in short: as §1
# Candida parapsilosis [36] = experiment: Antifungal activity against Candida parapsilosis 20435.057 after 24 hrs; format: functional; conditions: Lodderomyces parapsilosis, 20435.057, 24 h; in short: as §1
compound,measurement,setting,value
"CCCCCOc1ccc(-c2ccc(-c3ccc(C(=O)N[C@H]4C[C@@H](O)[C@@H](O)NC(=O)[C@@H]5[C@@H](O)[C@@H](C)CN5C(=O)[C@H]([C@@H](C)O)NC(=O)[C@H]([C@H](O)[C@@H](O)c5ccc(O)cc5)NC(=O)[C@@H]5C[C@@H](O)CN5C(=O)[C@H]([C@@H](C)O)NC4=O)cc3)cc2)cc1 [ANIDULAFUNGIN] ({pTerphenylCO(4''-OnC5H11)}-[Orn(4R-OH,5R-OH)]T[Hyp][hTyr(3S-OH,4S-OH)]T[Pro(3S-OH,4S-Me)]; lactam 1-C)",MIC,Candida parapsilosis [1],2 µg/mL
same,Activity,Candida albicans [2],2.32 mg/kg
same,Emax,Candida albicans [3],6.9 log10 CFU/kidneys
same,ED50,Candida albicans [3]; Candida albicans,26.1 mg/kg
same,MIC,Candida metapsilosis,0.25 µg/mL
same,MIC,Candida albicans [4],0.015 µg/mL
same,Activity,Candida parapsilosis [5],47 mg/kg
same,MIC,Candida parapsilosis [6],1 µg/mL
same,Ratio,[7],2244
same,MIC,Nakaseomyces glabratus [8],0.06 µg/mL
same,Ratio,[9],3188
same,Ratio,[10],22
same,Ratio,[11],2782
same,MIC,Candida parapsilosis [12],0.5 µg/mL
same,Ratio,[13],13.7
same,Activity,Nakaseomyces glabratus [14],39 mg/kg
same,MIC,Nakaseomyces glabratus [15],0.03 µg/mL
same,Ratio,[16],1154
same,MIC,Nakaseomyces glabratus [17],0.03 µg/mL
same,Ratio,[18],91
same,Ratio,[19],27.8
same,MIC,Nakaseomyces glabratus [20],2 µg/mL
same,MIC,Candida albicans [21],0.03 µg/mL
same,MIC,Candida parapsilosis [22],1 µg/mL
same,MIC,Candida albicans [23],0.015 µg/mL
same,AUC(0-t) at 24 h,[24],382 µg·h/mL
same,MIC,Nakaseomyces glabratus [25],0.06 µg/mL
same,MIC,Candida parapsilosis [26],2 µg/mL
same,MIC,Candida parapsilosis [27],1 µg/mL
same,Ratio,[28],1366
same,MIC,Candida parapsilosis [29],1 µg/mL
same,Activity,Candida parapsilosis [30],51 mg/kg
same,MIC,Nakaseomyces glabratus [31],1 µg/mL
same,MIC,Nakaseomyces glabratus [32],0.12 µg/mL
same,AUC(0-t) at 24 h,[33],96 µg·h/mL
same,MIC,Candida parapsilosis [34],4 µg/mL
same,MIC,Candida parapsilosis [35],2 µg/mL
same,MIC,Candida parapsilosis [36],1 µg/mL
